Experimental findings from ChEMBL document CHEMBL2390859, “Solid phase synthesis and biological evaluation of probestin as an angiogenesis inhibitor” (Bioorg Med Chem Lett, 2013) are described below.

The structures appear in SMILES notation. Active and inactive are the calls of the source.

For series [1], the system named is MDA-MB-435. Description: Antiangiogenic activity in human MDA-MB-435 cells xenografted in chicken embryo chorioallantoic membrane assessed as inhibition of blood vessel formation at 20 mg/kg measured after 2 days. In kind it is functional, organism-based. Also noted: dose 20 mg/kg. In short, it runs like this: (§1)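 Under the vascularized CAM of 10-day-old chicken embryos, 500,000 human breast carcinoma MDA-MB-435 cells were implanted. Embryos were dosed systemically with 20 mg/kg on days one and two. Tumor growth and vascularity were assessed, with 8–10 separate CAMs per group.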

For series [2], the system named is MDA-MB-435. The series can be described thus: Antitumor activity against human MDA-MB-435 cells xenografted in chicken embryo chorioallantoic membrane assessed as inhibition of tumor volume at 20 mg/kg measured after 2 days. Format: functional, organism-based. Also noted: dose 20 mg/kg. Put shortly:
as §1
A general note: In xenograft studies the graft and the host belong to different species.

Series [3] is described as follows: Acute toxicity in ip dosed CDF mouse. In kind it is organism-based. The note with it: in vivo.
A short description of series [4]: Toxicity in chicken embryo chorioallantoic membrane assessed as effect on blood vessel at 10 uM applied topically to filter paper surface after 48 hrs by stereo microscopic analysis. Format: tissue-based, Gallus gallus. The note with it: in vivo.
Series [5] is described as follows: Toxicity in ip dosed BalbC mouse assessed as body weight loss administered 3 times per week measured over 6 weeks. In kind it is organism-based. To be noted: in vivo. Put shortly: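 Female BalbC mice, 10 weeks old and healthy, in groups of four, dosed ip at 50, 100, 200 and 300 mg/kg three times weekly. Body weight was tracked over 6 weeks, with observation for acute distress during the first 96 h after injection. MTD was defined as significant weight loss over 6 weeks (P <0.05, one-way ANOVA with Neuman–Keuls post test).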

The species named for series [6] is Gallus gallus. To be noted: Chorioallantoic membrane, 10 uM.
A further series concerns Mus musculus. The series can be described thus: Toxicity in BalbC mouse assessed as body weight loss at 50 to 200 mg/kg, ip administered 3 times per week measured over 6 weeks. Format: organism-based. Also noted: dose 50-200 mg/kg, route intraperitoneal. To be noted: in vivo, 1008 h. Put shortly:
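Healthy female BalbC mice, 10 weeks old, in groups of four, dosed intraperitoneally at 50, 100, 200 or 300 mg/kg three times weekly. Weights were tracked over 6 weeks and acute distress was watched for during the first 96 h. Significant weight loss over 6 weeks (P <0.05, one-way ANOVA with Neuman–Keuls post test) was the MTD criterion.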

Series [7] deals with Gallus gallus. Description: Antiangiogenic activity in chicken embryo chorioallantoic membrane assessed as inhibition of VEGF-induced blood vessel formation at 25 uM applied topically to filter paper surface after 48 hrs by stereo microscopic analysis. Format: functional, tissue-based. Put shortly: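 CAM of 10-day-old chicken embryos; angiogenesis induced with filter discs soaked in VEGF, test agent applied alongside. 8–10 separate CAMs per group.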

In general, LD50 refers to the dose expected to kill half of the subjects tested. A low value points to a more toxic substance.

Take `CC(C)C[C@H](NC(=O)[C@@H](O)[C@H](N)Cc1ccccc1)C(=O)O`: the inhibition result with MDA-MB-435 [1] and in the series with MDA-MB-435 [2] was “Active” in each case.

With `CC(C)C[C@H](NC(=O)[C@@H](O)[C@H](N)Cc1ccccc1)C(=O)N1CCC[C@H]1C(=O)N1CCC[C@H]1C(=O)O` [PROBESTIN], the median lethal dose (LD50) in series [3] is greater than 250 mg/kg. Besides, the Activity entry (in series [4]; in the series with Mus musculus) was “Non-toxic” throughout. Moreover, the inhibition entry in the series with MDA-MB-435 [1], with MDA-MB-435 [2] and in the series filed under Gallus gallus [6] was “Active” each time. The MTD at 1008 h in series [5] worked out at 300 mg/kg.

Regarding `CCN(CC)CCNC(=O)c1c(C)[nH]c(/C=C2\C(=O)Nc3ccc(F)cc32)c1C`, the inhibition result in the series on MDA-MB-435 [1], in the series with Gallus gallus [7] and in the series with MDA-MB-435 [2] was “Active” throughout.
